Test results from ChEMBL document CHEMBL4339223, “Polycyclic Maleimide-based Scaffold as New Privileged Structure for Navigating the Cannabinoid System Opportunities” (ACS Med Chem Lett, 2019).
Activity calls are given as the source filed them. The calls are words filed in the database; no cut-off is given here.

What was measured:
Cannabinoid receptor 2 [1] = target: T1, Cannabinoid receptor 2 (Homo sapiens, UniProt P34972); experiment: Displacement of [3H]-CP55940 from human recombinant cannabinoid CB2 receptor expressed in HEK293 cell membranes incubated for 90 mins
In short: (§1)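 Competition binding against [3H]-CP55940 on human recombinant CB1 or CB2 receptor, with increasing concentrations of test compound. IC50 was obtained by nonlinear regression of the inhibition of radioligand binding. Ki was calculated with the Cheng–Prusoff equation, and only where IC50 was below 10 μM.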

[2] = target: Glycogen synthase kinase-3 beta (Homo sapiens, UniProt P49841); experiment: inhibition of GSK3beta (unknown origin) by LANCE Ultra TR-FRET assay
Cannabinoid receptor 2 [3] = target: T1, Cannabinoid receptor 2; experiment: Displacement of [3H]-CP55940 from human recombinant cannabinoid CB2 receptor expressed in HEK293 cell membranes incubated for 90 mins by Cheng-Prusoff equation analysis; in short: as §1
Cannabinoid receptor 1 [4] = target: T2, Cannabinoid receptor 1 (Homo sapiens, UniProt P21554); experiment: Displacement of [3H]-CP55940 from human recombinant cannabinoid CB1 receptor expressed in HEK293 cell membranes incubated for 90 mins by Cheng-Prusoff equation analysis; in short: as §1
Cannabinoid receptor 2 [5] = target: T1, Cannabinoid receptor 2; experiment: Noncompetitive antagonist activity at human recombinant cannabinoid CB2 receptor expressed in CHOK1 cells assessed as inhibition of NKH-477-induced cAMP accumulation by measuring parallel shifts of NKH-477 concentration-response curves pre-incubated for 15 mins before NKH-477 stimulation for 30 mins by chemiluminescent detection based cAMP Hunter assay based Schild plot analysis; assay type: functional, cell-based
In short: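 Functional cAMP assay under NKH-477 (water-soluble forskolin analog) stimulation. JWH-133 concentration–response curves were run alone and with several concentrations of the antagonist. The concentration ratio was taken as EC50 of JWH-133 with antagonist divided by the concentration giving the same response without it. log(CR–1) was plotted against log antagonist concentration, and the Schild slope came from linear regression.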

[6] = Inhibition of calcium channel in human SH-SY5Y cells assessed as blockade of 70 mM potassium-evoked depolarization-induced Ca2+ entry; assay type: cell-based
Cannabinoid receptor 1 [7] = target: T2, Cannabinoid receptor 1; experiment: Displacement of [3H]-CP55940 from human recombinant cannabinoid CB1 receptor expressed in HEK293 cell membranes incubated for 90 mins; in short: as §1
Cannabinoid receptor 2 [8] = target: T1, Cannabinoid receptor 2; experiment: Noncompetitive antagonist activity at human recombinant cannabinoid CB2 receptor expressed in CHOK1 cells assessed as inhibition of NKH-477-induced cAMP accumulation pre-incubated for 15 mins before NKH-477 stimulation for 30 mins by chemiluminescent detection based cAMP Hunter assay; assay type: functional, cell-based
Cannabinoid receptor 2 [9] = target: T1, Cannabinoid receptor 2; experiment: Activity at human recombinant cannabinoid CB2 receptor expressed in CHOK1 cells assessed as induction of cAMP content back to basal condition up to 25 uM pre-incubated for 15 mins before NKH-477 stimulation for 30 mins by chemiluminescent detection based cAMP Hunter assay; assay type: functional, cell-based

T1 sequence (P34972 whole entry): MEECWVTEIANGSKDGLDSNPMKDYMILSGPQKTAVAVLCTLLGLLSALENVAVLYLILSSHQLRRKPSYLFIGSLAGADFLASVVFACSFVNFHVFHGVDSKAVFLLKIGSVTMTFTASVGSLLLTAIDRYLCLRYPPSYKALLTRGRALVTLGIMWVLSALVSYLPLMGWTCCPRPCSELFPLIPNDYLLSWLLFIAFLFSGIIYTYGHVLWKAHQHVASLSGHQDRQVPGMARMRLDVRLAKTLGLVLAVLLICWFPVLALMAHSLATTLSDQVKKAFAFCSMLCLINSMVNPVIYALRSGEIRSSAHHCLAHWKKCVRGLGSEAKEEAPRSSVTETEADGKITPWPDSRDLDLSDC
T2 sequence (P21554 whole entry): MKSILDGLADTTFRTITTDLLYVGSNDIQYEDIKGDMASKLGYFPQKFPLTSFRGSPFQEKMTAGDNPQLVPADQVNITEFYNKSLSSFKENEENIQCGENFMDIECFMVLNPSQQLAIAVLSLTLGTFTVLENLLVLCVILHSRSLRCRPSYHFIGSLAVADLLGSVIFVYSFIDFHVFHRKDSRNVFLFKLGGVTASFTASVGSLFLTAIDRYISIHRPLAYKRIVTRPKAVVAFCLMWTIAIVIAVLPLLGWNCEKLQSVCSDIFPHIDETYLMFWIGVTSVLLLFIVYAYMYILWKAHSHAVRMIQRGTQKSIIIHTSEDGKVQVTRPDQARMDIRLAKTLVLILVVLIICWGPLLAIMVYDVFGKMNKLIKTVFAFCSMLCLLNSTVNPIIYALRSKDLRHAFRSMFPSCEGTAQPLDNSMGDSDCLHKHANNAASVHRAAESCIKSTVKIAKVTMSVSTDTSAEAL
Chain of Glycogen synthase kinase-3 beta (P49841 whole entry): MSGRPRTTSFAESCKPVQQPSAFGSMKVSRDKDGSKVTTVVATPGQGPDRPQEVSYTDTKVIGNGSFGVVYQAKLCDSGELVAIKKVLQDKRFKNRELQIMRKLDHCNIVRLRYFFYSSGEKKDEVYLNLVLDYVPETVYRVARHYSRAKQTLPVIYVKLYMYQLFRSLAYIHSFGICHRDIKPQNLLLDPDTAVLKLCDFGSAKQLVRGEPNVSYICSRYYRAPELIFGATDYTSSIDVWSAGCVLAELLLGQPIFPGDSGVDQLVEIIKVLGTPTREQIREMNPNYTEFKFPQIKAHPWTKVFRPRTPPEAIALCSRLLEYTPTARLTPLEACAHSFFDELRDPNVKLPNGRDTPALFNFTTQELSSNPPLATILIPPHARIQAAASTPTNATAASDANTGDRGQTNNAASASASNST

Row | Structure (SMILES) | IC50 (Cannabinoid receptor 2 [1]) [µM] | inhibition (INH) [2] | Ki (Cannabinoid receptor 2 [3]) [µM] | Ki (Cannabinoid receptor 1 [4]) [µM] | Activity (Cannabinoid receptor 2 [5]) | inhibition (INH) [6] | IC50 (Cannabinoid receptor 1 [7]) [µM] | Activity (Cannabinoid receptor 2 [8]) | Activity (Cannabinoid receptor 2 [9])
1 | CCCCCCCOCC12c3ccccc3C(c3ccccc31)C1C(=O)NC(=O)C12 (configuration not stated) | 0.9 | Not Active | 0.23 | > 10 | Active | Not Active | > 10 | Active | –
2 | CCCCCCCNCC12c3ccccc3C(c3ccccc31)C1C(=O)NC(=O)C12 (configuration not stated) | 3.93 | – | 1.01 | > 10 | – | – | > 10 | – | –
3 | O=C1NC(=O)C2C3c4ccccc4C(c4ccccc43)C12 (configuration not stated) | > 10 | – | > 10 | > 10 | – | – | > 10 | – | –
4 | CCCCCCCN1C(=O)C2C3c4ccccc4C(c4cc(Cl)ccc43)C2C1=O (configuration not stated) | 6.85 | – | 1.74 | > 10 | – | – | > 10 | – | –
5 | CCCCCCCN1C(=O)C2C3c4ccccc4C(c4ccccc43)C2C1=O (configuration not stated) | 7.94 | – | 2.01 | 3.77 | – | – | 9.35 | – | –
6 | CCCCCCCN1C(=O)C2C3c4ccccc4C(Cl)(c4ccccc43)C2C1=O (configuration not stated) | 9.88 | – | 2.51 | > 10 | – | – | > 10 | – | –
7 | CCCCCCCNCC12c3ccccc3C(c3ccccc31)C1C(=O)N(CCCCCCC)C(=O)C12 (configuration not stated) | > 10 | – | > 10 | > 10 | – | – | > 10 | – | –
8 | CCCCCCN1C(=O)C2C3c4ccccc4C(C)(c4ccccc43)C2C1=O (configuration not stated) | 3.93 | – | 1.01 | > 10 | – | – | > 10 | – | –
9 | CCCCCCCN1C(=O)C2C3c4ccccc4C(C)(c4ccccc43)C2C1=O (configuration not stated) | 3.86 | – | 0.98 | > 10 | – | – | > 10 | – | –
10 | CCCCCCCOCC12c3ccccc3C(c3ccccc31)C1C(=O)N(CCCCCCC)C(=O)C12 (configuration not stated) | > 10 | – | > 10 | > 10 | – | – | > 10 | – | –
11 | CCCCCCCN1C(=O)C2C3c4ccccc4C(Br)(c4ccccc43)C2C1=O (configuration not stated) | > 10 | – | > 10 | > 10 | – | – | > 10 | – | –
12 | CCCCCCN1C(=O)C2C3c4ccccc4C(c4ccccc43)C2C1=O (configuration not stated) | 8.14 | – | 2.06 | > 10 | – | – | > 10 | – | inactive
13 | CCCCCCCCN1C(=O)C2C3c4ccccc4C(c4ccccc43)C2C1=O (configuration not stated) | 8.74 | – | 2.22 | > 10 | – | – | > 10 | – | –
